What was measured:
[1] = target: T1, Proteinase-activated receptor 4 (Homo sapiens) (UniProt Q96RI0); experiment: Antagonist activity at PAR4 in human platelet-rich plasma assessed as inhibition of PAR4 AP AYPGKF-NH2-induced platelet aggregation at 0.2 uM by photo-turbidimetry assay relative to control; assay type: functional
T1 sequence (whole entry): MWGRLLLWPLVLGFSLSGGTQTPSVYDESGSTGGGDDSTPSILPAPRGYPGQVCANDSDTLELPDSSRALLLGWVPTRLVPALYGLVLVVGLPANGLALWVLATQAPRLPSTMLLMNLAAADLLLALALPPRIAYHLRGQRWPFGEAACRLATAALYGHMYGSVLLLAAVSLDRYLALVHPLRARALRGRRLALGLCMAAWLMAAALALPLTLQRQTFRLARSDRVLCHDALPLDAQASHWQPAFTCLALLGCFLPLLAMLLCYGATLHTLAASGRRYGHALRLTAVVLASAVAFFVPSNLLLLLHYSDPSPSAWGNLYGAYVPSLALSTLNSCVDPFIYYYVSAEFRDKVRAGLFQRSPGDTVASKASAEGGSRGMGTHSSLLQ
How it was run: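 Human PRP from donated blood, spun at 160×g for 15 min, then adjusted to 3×10⁸/mL with PPP (2000×g, 15 min). Compound or saline vehicle preincubated with PRP for 5 min at 37 °C. Aggregation induced by AYPGKF-NH₂; maximal aggregation measured by light transmittance for 5 min. Percent inhibition at a single point; IC50 from ≥5 concentrations by curve fitting.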

[2] = target: T2, Proteinase-activated receptor 4 (Homo sapiens, UniProt Q96RI0); experiment: Antagonist activity at human PAR4 expressed in Ga15-HEK293 cells assessed as reduction in PAR4 AP AYPGKF-NH2-induced cytosolic calcium incubated for 24 hrs by FLIPR - calcium mobilization assay; assay type: functional, cell-based
T2 sequence (Q96RI0 whole entry): T1 sequence (whole entry)
How it was run: (§1)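 HEK293/Gα15 cells stably expressing human PAR1, PAR2 or PAR4, seeded at 45,000 cells/well and grown for 24 h at 37 °C, 5% CO₂. Cells loaded with calcium dye for 60 min at 37 °C in the dark. Compounds diluted from DMSO in HBSS and preincubated in the dark at room temperature. Agonists: SFFLRR (PAR1), 2-furoyl-LIGRLO-NH₂ (PAR2), AYPGKF-NH₂ (PAR4). Fluorescence read on FLIPR; 10-point half-log curves; mean of ≥2 determinations.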

[3] = target: T3, Proteinase-activated receptor 1 (Homo sapiens, UniProt P25116); experiment: Antagonist activity at human PAR1 expressed in Ga15-HEK293 cells assessed as reduction in PAR1 AP SFFLRR-NH2-induced cytosolic calcium incubated for 24 hrs by FLIPR - calcium mobilization assay; assay type: functional, cell-based; how it was run: as §1
T3 sequence (P25116 whole entry): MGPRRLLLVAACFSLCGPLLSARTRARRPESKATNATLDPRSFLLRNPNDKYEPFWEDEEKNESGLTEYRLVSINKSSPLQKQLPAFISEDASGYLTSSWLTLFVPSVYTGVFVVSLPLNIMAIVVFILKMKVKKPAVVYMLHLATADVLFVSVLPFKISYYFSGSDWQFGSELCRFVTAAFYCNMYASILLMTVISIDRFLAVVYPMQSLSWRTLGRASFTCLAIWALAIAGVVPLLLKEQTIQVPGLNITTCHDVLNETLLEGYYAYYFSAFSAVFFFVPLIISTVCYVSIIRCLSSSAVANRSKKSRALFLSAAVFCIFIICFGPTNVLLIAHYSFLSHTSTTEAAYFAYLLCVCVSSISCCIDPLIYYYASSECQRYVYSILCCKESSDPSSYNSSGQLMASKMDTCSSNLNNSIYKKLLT

[4] = target: T4, Proteinase-activated receptor 2 (Homo sapiens, UniProt P55085); experiment: Antagonist activity at human PAR2 expressed in Ga15-HEK293 cells assessed as reduction in PAR2 AP 2-furoyl-LIGRLO-NH2-induced cytosolic calcium incubated for 24 hrs by FLIPR - calcium mobilization assay; assay type: functional, cell-based; how it was run: as §1
T4 sequence (P55085 whole entry): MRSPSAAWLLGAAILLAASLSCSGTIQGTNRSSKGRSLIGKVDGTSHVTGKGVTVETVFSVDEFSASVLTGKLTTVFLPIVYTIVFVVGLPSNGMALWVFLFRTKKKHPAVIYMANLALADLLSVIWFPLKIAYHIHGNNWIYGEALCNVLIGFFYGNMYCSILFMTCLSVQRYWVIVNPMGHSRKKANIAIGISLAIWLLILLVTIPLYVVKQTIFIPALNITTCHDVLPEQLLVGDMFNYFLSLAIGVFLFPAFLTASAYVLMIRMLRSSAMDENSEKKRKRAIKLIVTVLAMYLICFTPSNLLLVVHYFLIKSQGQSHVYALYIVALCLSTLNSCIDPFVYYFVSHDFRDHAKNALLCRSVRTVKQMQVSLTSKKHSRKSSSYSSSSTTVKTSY

Row | SMILES | inhibition [1] [%] | further results
1 | COc1ccccc1-c1cc(C)cc2c(=O)n(C)cnc12 | 17.4 | –
2 | Cc1cc(-c2cc3ccccc3o2)c2ncn(C)c(=O)c2c1 | – | inhibition ([1]; filed as antagonist): 44.4%
3 | COCn1cnc2c(-c3nc4c(s3)CCCC4)cc(C)cc2c1=O | 35.7 | –
4 | Cc1cc(-c2cccnc2)c2ncn(C)c(=O)c2c1 | 1.8 | –
5 | Cc1cc(-c2nc3c(Cl)cc(OCCNC(=O)c4ccccc4)cc3s2)c2ncn(C)c(=O)c2c1 | – | inhibition ([1]; filed as antagonist): 94.5%
6 | CCOCn1cnc2c(-c3nc4c(Cl)cc(OC)cc4s3)cc(C)cc2c1=O | – | inhibition ([1]; filed as antagonist): 91.2%
7 | CCOCn1cnc2c(-c3nc4c(s3)CCCC4)cc(C)cc2c1=O | 15.1 | –
8 | CCc1cc(-c2nc3c(Cl)cc(OC)cc3s2)c2ncn(C)c(=O)c2c1 | – | inhibition ([1]; filed as antagonist): 92.8%; IC50 [2]: 6.8 nM; IC50 [3]: > 3160 nM; IC50 [4]: > 1000 nM
9 | Cc1cc(-c2cccc(Cl)c2Cl)c2ncn(C)c(=O)c2c1 | 34.3 | –
10 | CCCCc1cc(-c2nc3c(s2)CCCC3)c2ncn(CC)c(=O)c2c1 | – | inhibition ([1]; filed as antagonist): 9.3%
11 | Cc1cc(-c2nccs2)c2ncn(C)c(=O)c2c1 | 7.1 | –
12 | Cc1cc(-c2nc3c(Cl)cc(OCCN)cc3s2)c2ncn(C)c(=O)c2c1 | 33.2 | –
13 | COc1cc(F)c2nc(-c3cc(C)cc4c(=O)n(C)cnc34)sc2c1 | – | IC50 [2]: 3.2 nM; IC50 [3]: > 3160 nM; IC50 [4]: > 1000 nM

Now from value to molecule, other results behind:

Row | inhibition [1] [%] | SMILES | further results
14 | 8.7 | Cc1cc(-c2nc3c(Cl)cc(OCCNS(=O)(=O)c4ccc(F)cc4)cc3s2)c2ncn(C)c(=O)c2c1 | –
15 | 16 | Cc1cc(-c2ccccc2F)c2ncn(C)c(=O)c2c1 | –
16 | 36.5 | CCn1cnc2c(-c3nc4c(Cl)cc(OC)cc4s3)cc(C)cc2c1=O | –
17 | 26.8 | CCn1cnc2c(-c3nc4c(s3)CCCC4)cc(C)cc2c1=O | –
18 | 27.7 | C#CCn1cnc2c(-c3nc4c(F)cc(OC)cc4s3)cc(C)cc2c1=O | –
19 | 25.6 | COc1cc(Cl)c2nc(-c3cccc4c(=O)n(C)cnc34)sc2c1 | –
20 | 19.8 | Cn1cnc2c(-c3nc4c(s3)CCCC4)cccc2c1=O | –
21 | 17 | Cc1cc(-c2nc3c(s2)CCCC3)c2nc(C)n(C)c(=O)c2c1 | –

Source: ChEMBL document CHEMBL4842351, “Synthesis and evaluation of novel and potent protease activated receptor 4 (PAR4) antagonists based on a quinazolin-4(3H)-one scaffold” (Eur J Med Chem, 2021)
